Unmarked numbers belong to inactive results. Results filed as inconclusive are left out. Calls of active or inactive are those of the source.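 Rule for the calls, unless noted: active = cell viability at or below a set limit in both duplicate runs, the limit being the all-compound median minus 4 SD (cut at about 23% in these data, passing the limit was not always enough); inconclusive = no clear call, values can overlap the other calls; inactive = the rest.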
Key:
[1] = OD615 S. cerevisiae growth inhibition, permissive medium, pilot counter-assay, permissive growth control for S. cerevisiae lifespan shortening project (AID 705;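 active = growth inhibition above 25% in both replicates, a cutoff set 3 SD above the mean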); conditions: OD615, 24 h, at 10 µM, active compounds read high
Procedure, shortened: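 System – S. cerevisiae with engineered DeaD lifespan system · Buffer or medium – SC raffinose/galactose permissive medium · Schedule – cells pre-grown 4 h, then 24 h compound exposure, 30 °C humidified · Technique – culture turbidity as optical density at 615 nm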

[2] = Restrictive medium S. cerevisiae growth inhibition, OD615, pilot screen of yeast lifespan reduction project, restrictive growth control (AID 706;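 active = growth inhibition above a set limit, 3 SD over mean compound inhibition, in both replicates, cut at about 43% in these data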;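 note: modified DeaD lifespan yeast strain shifted to restrictive glucose medium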); conditions: OD615, 48 h, at 10 µM, active compounds read high
Procedure, shortened: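 Material: engineered S. cerevisiae DeaD strain / Medium: glucose-based CSMM-D restrictive medium / Compound: single dose of 10 µM compound final, 0.25% DMSO / Timing: 4 h pre-incubation, 48 h exposure at 30 °C / Technique: OD615 absorbance reading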

[3] = viability gain of MRP-1-high H69AR cells under doxorubicin, pilot screen, MRP-1 activator project, CellTiter-Glo, duplicate (AID 807;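 active = viability increase at or above a cutoff of the median across tested compounds plus 3 SD, cut at about 8.5% in these data, passing the limit was not always enough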;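 note: compound pretreatment 18-22 h then 72 h combined with doxorubicin; 0% = doxorubicin alone and 100% = vehicle without doxorubicin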); conditions: H69AR viability with doxorubicin, CellTiter-Glo luminescence; at 10 µM; active compounds read high
[4] = growth suppression of beta-catenin knockout HCT116, pilot screen, human colon tumor cells (AID 823); conditions: CellTiter-Glo, 60 h, at 10 µM, active compounds read low;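 note: 0% = wells killed by 20 µM Hyamine and 100% = untreated DMSO cell wells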
[5] = growth suppression of PTEN-deleted HCT116, pilot screen, cell-based, HCT116 clonal line, CellTiter-Glo (AID 824;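 active = viability at or below 27.92% in each of two runs, the all-compound median minus 4 SD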;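 note: 0% = 20 µM Hyamine control and 100% = vehicle cell control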); conditions: 60 h, at 10 µM, active compounds read low
[6] = RAM signaling pathway blockade in yeast – S. cerevisiae, Pdr1DBD-CYC8 efflux-inhibited sensitized strain, primary screen (AID 1298;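 active = RAM network inhibition above 8.4% in each of two replicates, 3 SD over the compound average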;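 note: 0% = DMSO untreated cells without growth and 100% = 10 µM 1-NA-PP1 full growth; higher means more yeast growth rescued from 5-FOA killing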); conditions: S. cerevisiae cbk1-as DSE1-URA3 strain, 5-FOA growth OD615, 2 d; at 50 µM; active compounds read high
[7] = inhibitors of the yeast RAM network, pilot screen, dse1pr::URA3 reporter, 5-FOA selection (AID 869;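 active = inhibition over a set limit, the all-compound mean plus 3 SD, in both replicate runs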;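 note: 0% = DMSO wells with no growth and 100% = 10 µM 1-NA-PP1 with full growth; RAM network block rescues cells from 5-FOA so hits raise OD615 growth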); conditions: S. cerevisiae dse1pr::URA3 5-FOA growth, OD615, 2 d; at 10 µM; active compounds read high; strain carries analog-sensitive mutant Cbk1 kinase

| Compound | growth inhibition [1] | growth inhibition [2] | viability increase [3] | viability [4] | viability [5] | RAM network inhibition [6] | inhibition [7] |
| --- | --- | --- | --- | --- | --- | --- | --- |
| CCCc1cc(C(=O)NCCc2ccc(OC)c(OC)c2)no1 | 1.33% | 4.92% | -1.89% | 106% | 97.2% | 3.29% | – |
| O=c1c2ccccc2nc2c3ccccc3ncn12 | -15.1% | -15.2% | -0.34% | 103% | 101% | 6.01% | – |
| CCN(CC)CCn1c(=S)[nH]c2ccccc2c1=O | -8.59% | 6.18% | -1.56% | 103% | 98.1% | 6.58% | – |
| Cc1nnc(NC(=O)CSc2nnc(Cc3cccn3C)n2-c2cccc(C)c2C)s1 | 6.78% | 31% | -0.56% | 100% | 87.2% | -0.2% | – |
| Cc1cc(Nc2ccc(C)c(Br)c2)n2nc(C)nc2n1 | -12.9% | 10.4% | -5% | 92.1% | 92.8% | 3.87% | – |
| Cc1ccc2oc(-c3ccc(NC(=O)CC(C)C)cc3)nc2c1 | -9.28% | -6.46% | -0.39% | 102% | 92.6% | 7.81% | – |
| N#Cc1nc(-c2ccc(F)cc2)oc1NCCN1CCOCC1 | -0.47% | -8.75% | -2.06% | 96% | 92.3% | 7.83% | – |
| COc1ccc(C(=O)n2nc(C)cc2C)cc1Br | -8.38% | -1.95% | -0.08% | 101% | 99.3% | -0.42% | – |
| COc1ccc(-n2c(SCC(=O)Nc3nccs3)nc3c(c2=O)SCC3)cc1 | -1.01% | -11.5% | -3.87% | 93.2% | 84.6% | 5.95% | – |
| CCOC(=O)C1CCN(C(C(=O)NC2CCCCC2)c2ccc(OC)cc2)CC1 (stereo unspecified) | -4.53% | -11.7% | -1.91% | 93.2% | 88.6% | 3.74% | – |
| CCOc1ccc(-n2c(SCC(N)=O)nc3c([nH]c4ccccc43)c2=O)cc1 | -16.6% | 2.87% | -2.27% | 62.5% | 71.4% | 11.2% | – |
| Cc1cc(Nc2cccc(Cl)c2)n2ncnc2n1 | -2.62% | 7.42% | -2.08% | 95.9% | 98.7% | 1.67% | – |
| COc1ccc(C(=O)CSc2nnc(-c3ccccc3)o2)cc1 | 4.92% | 15.3% | -0.88% | 95.6% | 88.8% | 7.56% | – |
| CCOC(=O)Nc1ccc(S(=O)(=O)Nn2cnnc2)cc1 | -14.5% | 1.07% | 0% | 89% | 108% | 3.94% | – |
| CCOC(=O)c1c(NC(=O)c2cccs2)sc2c1CCC2 | -13.6% | -20.4% | -0.45% | 91.7% | 90.4% | 4.33% | – |
| COc1ccc(-c2cc(C(F)(F)F)nc(S(C)(=O)=O)n2)cc1OC | -23.4% | -9.75% | -7.11% | 14.5% (active) | 48.7% | -0.26% | – |
| COc1ccc(CCc2nc(-c3ccc(-n4cccc4)cc3)no2)cc1 | -20.1% | -25.5% | 1.78% | 93.9% | 91.6% | 6.54% | – |
| COc1ccc(-c2nc(-c3cccc(C(F)(F)F)c3)no2)cc1OC | -2.88% | 1.6% | -0.18% | 99% | 93.3% | 7.48% | – |
| Cc1cc2cc(CNC(=O)c3ccc(S(=O)(=O)N4CCOCC4)cc3)ccc2[nH]1 | -5.21% | -10.8% | 0.86% | 99.5% | 96.2% | 5.69% | – |
| Cc1cc(NC(=O)CSc2cn(CCNC(=O)c3ccc(Cl)cc3)c3ccccc23)no1 | -4.83% | -1.28% | -0.7% | 61.5% | 57.3% | 3.24% | – |

| Compound | growth inhibition [1] | growth inhibition [2] | viability increase [3] | viability [4] | viability [5] | RAM network inhibition [6] | inhibition [7] |
| --- | --- | --- | --- | --- | --- | --- | --- |
| Cn1c(Cn2c(=O)sc3ccccc32)nnc1SCc1ccccc1 | -3.71% | -6.89% | 0.76% | 72.9% | 71.2% | 4.4% | – |
| CCC(C)(C(=O)NC1CCCC1)N(CC1CCCO1)C(=O)CNC(=O)c1ccccc1 (stereo unspecified) | -6.16% | -12.3% | -2.92% | 98.2% | 93% | 1.24% | – |
| C=CCOC(=O)c1sc(NC(=O)c2ccco2)nc1C | -13.2% | -5.04% | -1.25% | 94% | 84.6% | 1.63% | – |
| O=C(NCc1ccccc1Cl)C1CCN(C(=O)c2sccc2-n2cccc2)CC1 | -17.6% | -12% | -2.65% | 99.2% | 86.8% | 8.69% | – |
| COc1ccccc1S(=O)(=O)Cc1ccc(C(=O)NCc2cccnc2)o1 | 0.915% | -0.525% | -1.11% | 97.8% | 94.9% | 2.56% | – |
| CCOc1ccc(N(CC(=O)Nc2cccc(Cl)c2)S(=O)(=O)c2c(C)noc2C)cc1 | -14.8% | -4.69% | -7.01% | 39.2% | 45.7% | 12.6% | – |
| CCCCCCSc1cc(C)nc2ncnn12 | -19% | 2.92% | -0.06% | 93.6% | 83.2% | 0.21% | – |
| CC(=O)NCc1cn2c(C)csc2n1 | -16.9% | -3.26% | -3.88% | 98.1% | 90% | 3.01% | – |
| COCCCNc1nc2c(c(=O)[nH]c(=O)n2C)n1CC(O)COc1ccccc1C (stereo unspecified) | -1.92% | -7.5% | -2.64% | 98.9% | 101% | 3.44% | – |
| FC(F)(F)c1nc(N2CCN(c3ccccc3)CC2)nc2c1CCCCC2 | -16.6% | -18.3% | -0.3% | 72.5% | 73.4% | 9.39% | – |
| COc1ccc(Nc2oc(-c3ccccc3Cl)nc2C#N)cc1 | 9.48% | 0.98% | -8% | 6.01% (active) | 8.29% (active) | 7.73% | 1.94% |
| CCOc1ccc(-n2nnc3c(=O)n(CC(=O)N4CCCc5ccccc54)cnc32)cc1 | -3.47% | -10.2% | -0.3% | 85.3% | 84% | 2.69% | – |
| NS(=O)(=O)c1ccc(CCNC2CC(=O)N(CCc3ccccc3)C2=O)cc1 (stereo unspecified) | -14.1% | -16% | 1.79% | 98% | 99.9% | 1.42% | 0.24% |
| Cn1c2c(c(=O)n(C)c1=O)C1c3ccccc3OCC1C(C)(C)O2 (stereo unspecified) | -15.4% | -19.5% | -2.46% | 98.7% | 96.1% | 0.68% | -0.05% |
| Cc1ccc(C)c2[nH]c(=O)c(CCNC(=O)c3cc4ccccc4o3)cc12 | -2.5% | -11.6% | 1.81% | 95.4% | 91.2% | 4.18% | – |
| COc1ccc(CNC(=O)Cn2cc3c(n2)CCCCC3)cc1 | 2.42% | -0.895% | -2.29% | 102% | 91.9% | -1.07% | 0.54% |
| O=C(CCc1nc2ccccc2[nH]1)Nc1ccc2c(c1)OCCO2 | -17.1% | -18.4% | -2.36% | 94.2% | 94.8% | 0.89% | – |
| Cc1ccc(OCc2nc(-c3ccccn3)no2)c(Br)c1 | 1.26% | 4.31% | 1.13% | 86.7% | 84.9% | 1.62% | -0.35% |
| O=C1OCc2cc(NC(=O)C3COc4ccccc4O3)ccc21 (stereo unspecified) | -17.8% | 10.7% | -0.17% | 103% | 93.3% | 10.9% | 1.29% |
| O=C(Nc1nc(-c2nc3ccccc3s2)cs1)C1COc2ccccc2O1 (stereo unspecified) | 2.93% | -0.5% | -2.5% | 96.8% | 91.3% | 2.13% | – |
